Data reported in ChEMBL document CHEMBL2157922, “Synthesis and antifungal activity of diverse C-2 pyridinyl and pyridinylvinyl substituted quinolines” (2012).
Converted amounts (≈) assume the structure as drawn.

How the values were obtained:
[1] = system: Cryptococcus neoformans; test: Antifungal activity against Cryptococcus neoformans ATCC 32264 at 31.2 ug/ml after 48 hrs; assay type: functional; conditions: ATCC 32264, 48 h
In short: (§1)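 C. neoformans was tested by 96-well RPMI-1640 microdilution, with DMSO-matched growth and sterility control wells. Plates were incubated 48 h at 30 °C in a moist, dark chamber and read at OD405. % inhibition = 100 − (CTW − SCW)/(GCW − SCW), in duplicate. For the clinical isolates, MIC80 and MIC50 are the lowest concentrations giving 80% and 50% inhibition.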

[2] = system: Candida albicans; test: Antifungal activity against Candida albicans CCC 128 after 48 hrs by broth microdilution technique; assay type: functional; conditions: CCC 128, 48 h
[3] = system: Candida albicans; test: Antifungal activity against Candida albicans CCC 125 after 48 hrs by broth microdilution technique; assay type: functional; conditions: CCC 125, 48 h
[4] = system: Nakaseomyces glabratus; test: Antifungal activity against Candida glabrata CCC 115 after 48 hrs by broth microdilution technique; assay type: functional; conditions: CCC 115, 48 h
[5] = system: Nannizzia gypsea; test: Antifungal activity against Microsporum gypseum CCC 115 after 48 hrs by broth microdilution technique; assay type: functional; conditions: CCC 115, 48 h
In short: (§2)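 Moulds and dermatophytes were run by CLSI broth microdilution in MOPS-buffered RPMI-1640 at pH 7.0. Aspergillus was incubated at 30 °C and dermatophytes at 28–30 °C, in a moist, dark chamber. MIC100, the lowest concentration with no visible growth, was read visually at a time set by growth of the control fungus.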

[6] = system: Trichophyton rubrum; test: Antifungal activity against Trichophyton rubrum CCC 113 after 48 hrs by broth microdilution technique; assay type: functional; conditions: CCC 113, 48 h
[7] = system: Candida albicans; test: Antifungal activity against Candida albicans CCC 126 after 48 hrs by broth microdilution technique; assay type: functional; conditions: CCC 126, 48 h
[8] = system: Cryptococcus neoformans; test: Antifungal activity against Cryptococcus neoformans IM 983040 after 48 hrs by broth microdilution technique; assay type: functional; conditions: IM 983040, 48 h; in short: as §1
[9] = system: Candida albicans; test: Antifungal activity against Candida albicans CCC 129 after 48 hrs by broth microdilution technique; assay type: functional; conditions: CCC 129, 48 h
[10] = system: Cryptococcus neoformans; test: Antifungal activity against Cryptococcus neoformans IM 983036 after 48 hrs by broth microdilution technique; assay type: functional; conditions: IM 983036, 48 h; in short: as §1
[11] = system: Aspergillus niger; test: Antifungal activity against Aspergillus niger ATCC 9029 after 48 hrs by broth microdilution technique; assay type: functional; conditions: ATCC 9029, 48 h; in short: as §2
[12] = system: Trichophyton mentagrophytes; test: Antifungal activity against Trichophyton mentagrophytes ATCC 9972 after 48 hrs by broth microdilution technique; assay type: functional; conditions: ATCC 9972, 48 h; in short: as §2
[13] = system: Aspergillus flavus; test: Antifungal activity against Aspergillus flavus ATCC 9170 after 48 hrs by broth microdilution technique; assay type: functional; conditions: ATCC 9170, 48 h; in short: as §2
[14] = system: Cryptococcus neoformans; test: Antifungal activity against Cryptococcus neoformans IM 972751 after 48 hrs by broth microdilution technique; assay type: functional; conditions: IM 972751, 48 h; in short: as §1
[15] = system: Cryptococcus neoformans; test: Antifungal activity against Cryptococcus neoformans IM 972724 after 48 hrs by broth microdilution technique; assay type: functional; conditions: IM 972724, 48 h; in short: as §1
[16] = system: Saccharomyces cerevisiae; test: Antifungal activity against Saccharomyces cerevisiae ATCC 9763 after 48 hrs by broth microdilution technique; assay type: functional; conditions: ATCC 9763, 48 h
In short: (§3)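 Yeasts were tested by CLSI broth microdilution in RPMI-1640 buffered to pH 7.0 with MOPS, with compound from 250 down to 0.98 in DMSO stocks. Trays were held at 30 °C in a moist, dark chamber. MIC100, the lowest concentration giving total visual inhibition against the growth control, was read by eye at 48 h.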

[17] = system: Candida albicans; test: Antifungal activity against Candida albicans CCC 130 after 48 hrs by broth microdilution technique; assay type: functional; conditions: CCC 130, 48 h
[18] = system: Candida albicans; test: Antifungal activity against Candida albicans CCC 127 after 48 hrs by broth microdilution technique; assay type: functional; conditions: CCC 127, 48 h
[19] = system: Candida albicans; test: Antifungal activity against Candida albicans ATCC 10231 at 7.8 ug/ml after 24 hrs; assay type: functional; conditions: ATCC 10231, 24 h
In short: (§4)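 C. albicans was grown in 96-well RPMI-1640 broth microdilution with compound wells diluted from DMSO stocks. Growth wells with matched DMSO and sterility wells were included. After 24 h at 30 °C in a moist, dark chamber, OD405 was read. % inhibition = 100 − (CTW − SCW)/(GCW − SCW) OD, done in duplicate.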

[20] = system: Candida albicans; test: Antifungal activity against Candida albicans ATCC 10231 at 31.2 ug/ml after 24 hrs; assay type: functional; conditions: ATCC 10231, 24 h; in short: as §4
[21] = system: Candida tropicalis; test: Antifungal activity against Candida tropicalis CCC 131 after 48 hrs by broth microdilution technique; assay type: functional; conditions: CCC 131, 48 h
[22] = system: Aspergillus fumigatus; test: Antifungal activity against Aspergillus fumigatus ATCC 26934 after 48 hrs by broth microdilution technique; assay type: functional; conditions: ATCC 26934, 48 h; in short: as §2
[23] = system: Candida albicans; test: Antifungal activity against Candida albicans ATCC 10231 after 48 hrs by broth microdilution technique; assay type: functional; conditions: ATCC 10231, 48 h; in short: as §3
[24] = system: Pichia kudriavzevii; test: Antifungal activity against Candida krusei CCC 117 after 48 hrs by broth microdilution technique; assay type: functional; conditions: CCC 117, 48 h
[25] = system: Cryptococcus neoformans; test: Antifungal activity against Cryptococcus neoformans ATCC 32264 after 48 hrs by broth microdilution technique; assay type: functional; conditions: ATCC 32264, 48 h; in short: as §3
[26] = system: Candida albicans; test: Antifungal activity against Candida albicans CCC 130 after 24 hrs by broth microdilution technique; conditions: CCC 130, 24 h
[27] = system: Cryptococcus neoformans; test: Antifungal activity against Cryptococcus neoformans IM 042074 after 48 hrs by broth microdilution technique; assay type: functional; conditions: IM 042074, 48 h; in short: as §1
[28] = system: Candida albicans; test: Antifungal activity against Candida albicans ATCC 10231 at 15.6 ug/ml after 24 hrs; assay type: functional; conditions: ATCC 10231, 24 h; in short: as §4
[29] = system: Cryptococcus neoformans; test: Antifungal activity against Cryptococcus neoformans IM 00319 after 48 hrs by broth microdilution technique; assay type: functional; conditions: IM 00319, 48 h; in short: as §1
[30] = system: Candida parapsilosis; test: Antifungal activity against Candida parapsilosis CCC 124 after 48 hrs by broth microdilution technique; assay type: functional; conditions: Lodderomyces parapsilosis, CCC 124, 48 h

C(=C\c1ccc2ccccc2n1)/c1ccncc1
inhibition at 31.2 µg/mL [1]: 80% | MIC50 [2]: 7.8 µg/mL (≈ 33.6 µM) | MIC80 [2]: 15.6 µg/mL (≈ 67.2 µM) | MIC50 [3]: 7.8 µg/mL (≈ 33.6 µM) | MIC80 [3]: 15.6 µg/mL (≈ 67.2 µM) | MIC50 [4]: 31.2 µg/mL (≈ 134 µM) | MIC80 [4]: 62.5 µg/mL (≈ 269 µM) | MFC [5]: 125 µg/mL (≈ 538 µM) | MIC [5]: 31 µg/mL (≈ 133 µM) | MFC [6]: 125 µg/mL (≈ 538 µM) | MIC [6]: 31 µg/mL (≈ 133 µM) | MIC50 [7]: 15.6 µg/mL (≈ 67.2 µM) | MIC80 [7]: 31.2 µg/mL (≈ 134 µM) | MIC50 [8]: 7.8 µg/mL (≈ 33.6 µM) | MIC80 [8]: 31.2 µg/mL (≈ 134 µM) | MIC50 [9]: 15.6 µg/mL (≈ 67.2 µM) | MIC80 [9]: 31.2 µg/mL (≈ 134 µM) | MIC50 [10]: 7.8 µg/mL (≈ 33.6 µM) | MIC80 [10]: 31.2 µg/mL (≈ 134 µM) | MFC [11]: > 250 µg/mL | MIC [11]: 125 µg/mL (≈ 538 µM) | MFC [12]: 125 µg/mL (≈ 538 µM) | MIC [12]: 31 µg/mL (≈ 133 µM) | MFC [13]: 250 µg/mL (≈ 1080 µM) | MIC [13]: 125 µg/mL (≈ 538 µM) | MIC50 [14]: 3.9 µg/mL (≈ 16.8 µM) | MIC80 [14]: 31.2 µg/mL (≈ 134 µM) | MIC50 [15]: 7.8 µg/mL (≈ 33.6 µM) | MIC80 [15]: 31.2 µg/mL (≈ 134 µM) | MFC [16]: 250 µg/mL (≈ 1080 µM) | MIC [16]: 62 µg/mL (≈ 267 µM) | MIC80 [17]: 15.6 µg/mL (≈ 67.2 µM) | MIC50 [18]: 15.6 µg/mL (≈ 67.2 µM) | MIC80 [18]: 15.6 µg/mL (≈ 67.2 µM) | inhibition at 7.8 µg/mL [19]: 50% | inhibition at 31.2 µg/mL [20]: 80% | MIC50 [21]: 31.2 µg/mL (≈ 134 µM) | MIC80 [21]: 62.5 µg/mL (≈ 269 µM) | MFC [22]: 250 µg/mL (≈ 1080 µM) | MIC [22]: 125 µg/mL (≈ 538 µM) | MFC [23]: 250 µg/mL (≈ 1080 µM) | MIC [23]: 62 µg/mL (≈ 267 µM) | MIC50 [23]: 7.8 µg/mL (≈ 33.6 µM) | MIC80 [23]: 15.6 µg/mL (≈ 67.2 µM) | MIC50 [24]: 15.6 µg/mL (≈ 67.2 µM) | MIC80 [24]: 31.2 µg/mL (≈ 134 µM) | MFC [25]: 125 µg/mL (≈ 538 µM) | MIC [25]: 62 µg/mL (≈ 267 µM) | MIC50 [25]: 15.6 µg/mL (≈ 67.2 µM) | MIC80 [25]: 31.2 µg/mL (≈ 134 µM) | MIC50 [26]: 7.8 µg/mL (≈ 33.6 µM) | MIC50 [27]: 3.9 µg/mL (≈ 16.8 µM) | MIC80 [27]: 31.2 µg/mL (≈ 134 µM) | inhibition at 15.6 µg/mL [28]: 80% | MIC50 [29]: 7.8 µg/mL (≈ 33.6 µM) | MIC80 [29]: 31.2 µg/mL (≈ 134 µM) | MIC50 [30]: 7.8 µg/mL (≈ 33.6 µM) | MIC80 [30]: 31.2 µg/mL (≈ 134 µM)
